Bioassay records: PubChem, The Scripps Research Institute Molecular Screening Center
A selection: hits, their analogues and other compounds. The true share with any hit is near 0.74%.
ASAP1 inh: inhibitors of human ASAP1 ArfGAP activity, primary screen, biochemical, fluorescence polarization. Arf-GAP with SH3 domain, ANK repeat and PH domain-containing protein 1 (Homo sapiens), …. ASAP1-stimulated ARF1 GTP hydrolysis, GDP FP detection. inhibition, % at 16.5 µM. hit rate 0.19% among 360,000; in the data active = inhibition above about 25%;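 note: 0% = vehicle with enzyme and substrate and 100% = no enzyme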
Target sequence (Q9ULH1 325-724 limits assumed): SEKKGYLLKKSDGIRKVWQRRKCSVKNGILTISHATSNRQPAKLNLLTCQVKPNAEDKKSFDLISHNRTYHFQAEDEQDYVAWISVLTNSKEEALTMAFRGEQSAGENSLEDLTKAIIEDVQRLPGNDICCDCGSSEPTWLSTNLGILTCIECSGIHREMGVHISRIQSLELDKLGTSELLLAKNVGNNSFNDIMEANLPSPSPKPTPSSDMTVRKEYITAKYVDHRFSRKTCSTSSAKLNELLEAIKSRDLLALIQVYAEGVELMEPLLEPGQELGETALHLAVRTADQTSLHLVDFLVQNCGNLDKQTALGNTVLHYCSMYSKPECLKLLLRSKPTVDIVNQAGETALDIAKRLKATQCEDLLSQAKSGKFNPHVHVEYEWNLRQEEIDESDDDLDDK
DDE Tn7 FP inh: inhibitors of Tn7 peptide binding to fibrin DD(E), primary screen, biochemical, fluorescence polarization, human fibrin, Tn7 probe; hit rate 0.13% among 370,000; AID 720508, 2013; FP displacement of FITC-Tn7 peptide from fibrin DD(E); 0% = median of compound wells per plate; inhibition, % at 8.3 µM;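 active = inhibition above the mean of compounds falling within the control limits plus 3 SD of them, cut at about 14% in these data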;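 note: 0% = plate median of compound wells and 100% = 10 µM Aha-Tn7 peptide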
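Assay system: Human fibrin DD(E) protein | Medium: Tris buffer with calcium and detergent, pH 7.8 | Reagent: 0.1 µM fluorescent Tn7 | Compound dosing: Single point at 8.3 µM | Times: 10 min preincubation, 3 h with tracer, room temperature | Detection: Fluorescence polarization of the labelled Tn7 tracer | Controls: Aha-Tn7 high control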
Tn6 DDE FP: inhibitors of Tn6 peptide binding to fibrin DD(E), primary screen, biochemical, fluorescence polarization, human fibrin, Tn6 probe; Fibrinogen beta chain (Homo sapiens), P02675; Fibrin DD(E) TRITC-Tn6 fluorescence polarization displacement; hit rate 0.21% among 370,000; inhibition, % at 8.3 µM;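 active = inhibition above a per-campaign cutoff: mean of compounds within control limits plus 3 SD, cut at about 15% in these data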;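 note: 0% = median of all compound wells on the plate and 100% = blocking peptide control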
ARFGAP1 inh: inhibitors of rat ARFGAP1 GAP activity, primary screen, biochemical, fluorescence polarization, GDP tracer; AID 651572, 2012; Arfgap1-stimulated ARF1 GTP hydrolysis, GDP FP detection; hit rate 0.26% among 360,000; inhibition, % at 16.5 µM;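 active = inhibition above a per-plate limit, mean inhibition of low control wells plus 3 SD, cut at about 25% in these data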;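 note: 0% = DMSO wells with enzyme and 100% = wells lacking Arfgap1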
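System: truncated rat Arfgap1 GAP domain / Benchmarks: high control wells lacking Arfgap1, low control full reaction with DMSO / Times: compound-enzyme preincubation 20 min, reaction 120 min, detection 60 min, 25 °C / Repeats: one replicate per compound / Also added: human ARF1(Δ1-17)-GTP substrate / Measured by: Tracer-displacement fluorescence polarization with EDTA stop, 620/688 nm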
ARFGAP1 confirm: ARFGAP1 inhibitor hit confirmation, biochemical, fluorescence polarization, triplicate. shares compounds with ARFGAP1 inh. ARFGAP1-stimulated ARF1 GTP hydrolysis, GDP tracer FP. inhibition, % at 16.5 µM. hit rate 30% among 890. AID 651608, 2012;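 active = average inhibition over triplicates above the hit cutoff set in the earlier primary screen, cut at about 25% in these data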;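 note: 0% = Arfgap1 plus ARF1-GTP with DMSO and 100% = wells lacking Arfgap1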
* hit, by the source's call; / = not tested or not shown; + = active, no number.

SMILES	ASAP1 inh	DDE Tn7 FP inh	Tn6 DDE FP	ARFGAP1 inh	ARFGAP1 confirm
O=C1Nc2ccccc2S/C1=C/c1cccs1	24	-6	1	2	/
CC(C)=CCC/C(C)=C/Cc1c(O)ccc(C(=O)/C=C/c2ccc(O)cc2)c1O	20	-5	-15	28*	26*
COc1cc(OC)cc(-c2sc3ccc(OC)cc3c2-c2ccc(O)cc2)c1	13	-7	-4	26*	12
Cc1ccc(NC(=O)c2cccc(S(=O)(=O)NCc3ccccc3)c2)nc1	4	6	0	35*	-6
CCCCCCCC1CC(CSC(=N)N)OC1=O (stereo unspecified)	4	4	13	10	/
O=C(N/N=C/c1c[nH]c2ccccc12)c1[nH]c2ccc(Br)cc2c1-c1ccccc1	1	-8	-18	30*	17
COc1ccc(CCn2c(SCC(=O)Nc3cc(C)on3)nc3ccsc3c2=O)cc1OC	13	-7	5	37*	35*
COc1cc(/C=C2\CCCc3c2nc2ccccc2c3C(=O)O)cc(Br)c1O	10	-2	5	2	/
Cc1c(C(=O)NCc2ccco2)cccc1[N+](=O)[O-]	-7	-3	-8	-2	/
CN(C)S(=O)(=O)c1cccc(C(=O)N/N=C\c2cccc(C#N)c2)c1	/	-2	-5	/	/
CN[C@H]1C[C@H]2c3[nH]c4cccc(-c5cccc(F)c5)c4c3CCN2C(=O)[C@H]1[C@H](C)O	/	-2	6	/	/
NC(=O)c1ccc(NC(=O)COC(=O)/C=C/c2cn(-c3ccccc3)nc2-c2cccnc2)cc1	12	9	4	30*	46*
O=C(CCc1ccccc1)N[C@H]1[C@@H](OC(=O)c2cnccn2)CCC[C@@]12C(=O)N(Cc1ccccc1)c1ccccc12	/	-10	7	/	/
COC(=O)c1c(NC(=O)C2CC=CCC2C(=O)O)sc(C)c1C (stereo unspecified)	-2	-3	3	6	/
Cc1ccc(-c2cc(-c3ccccc3[N+](=O)[O-])[nH]n2)c(O)c1	12	3	-20	41*	7
Cc1c(C)n(Cc2ccc(-c3ccccc3C(=O)O)cc2)c2ccc(C(=O)N[C@@H](C)c3ccc([N+](=O)[O-])cc3)cc12	/	3	-3	/	/
COCCCNC(=O)c1ccc2c(c1)NC(=O)C(C)(C)O2	/	1	5	/	/
CC1(C)Cc2c(cnn2-c2ccccc2)-c2c1c1ccccc1n2CC(O)CCl (stereo unspecified)	7	-3	-5	26*	7
Cc1onc(-c2ccccc2)c1C(=O)Nc1sc2c(c1C(N)=O)CCC2	16	-8	-4	6	/
O=c1c2ccccc2nc2n1CCC2	-4	0	4	-8	/
Cc1nc2ccc(NC(=O)c3ccc(Cl)c(NC(=O)c4cccs4)c3)cc2s1	19	-7	0	26*	14
COc1ccc(NC(=O)CSc2ccc3c4c(cccc24)C(=O)c2ccccc2-3)cc1	7	-1	0	9	/
C/C(=N\N=C(/N)SC1CC(=O)N(c2ccc(Br)cc2)C1=O)c1cccs1 (stereo unspecified)	14	-6	-3	27*	21
Cc1[nH]c2c(C)cccc2c1CCNC(=O)c1ccc2c(c1[N+](=O)[O-])C(=O)c1ccccc1C2=O	-9	-3	-6	26*	11
CCN1CCCC1CNC(=O)c1ccc2c(c1)NC(=O)/C(=C\c1ccc(OC)c(OC)c1)S2 (stereo unspecified)	24	1	-7	39*	83*
CN(C(=O)C(C)(C)C)[C@H]1C[C@H]2c3[nH]c4ccccc4c3CCN2C(=O)[C@H]1CO	-10	2	1	96*	-3
Cc1cc(C)n(C(C)CNS(=O)(=O)c2ccc(Cl)cc2)n1 (stereo unspecified)	8	10	-5	25*	-2
CC(=O)N1CCN(S(=O)(=O)c2ccc(C)cc2)C1C (stereo unspecified)	9	-4	4	30*	2
O=C(NCC(c1ccccc1)c1ccccc1)[C@H](Cc1ccccc1)NC1(C(=O)NC2CCCCC2)CCOCC1	/	0	0	/	/
